Experimental data reported in ChEMBL document CHEMBL1157620, “1-(Aryl)-6-[alkoxyalkyl]-3-azabicyclo[3.1.0]hexanes and 6-(aryl)-6-[alkoxyalkyl]-3-azabicyclo[3.1.0]hexanes: a new series of potent and selective triple reuptake inhibitors” (J Med Chem, 2010).

Tests used:
[1] = target: Sodium-dependent dopamine transporter (Homo sapiens, UniProt Q01959); assay: Displacement of [3H]WIN-35428 from human recombinant DAT expressed in BacMam virus-transduced cells by scintillation proximity assay; type: cell-based
[2] = target: Sodium-dependent noradrenaline transporter (Homo sapiens, UniProt P23975); assay: Displacement of [3H]nisoxetine from human recombinant NET expressed in BacMam virus-transduced cells by scintillation proximity assay; type: cell-based
How it was run: (§1)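 BacMam-transduced membranes in SPA format. SERT: 1 mg/mL beads, 6 μg/mL membranes, 3 nM [3H]citalopram. NET: 2 mg/mL beads, 40 μg/mL membranes, 10 nM [3H]nisoxetine. Incubated overnight at room temperature; pKi from pIC50 by Cheng-Prusoff.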

[3] = target: Sodium-dependent serotonin transporter (Homo sapiens, UniProt P31645); assay: Displacement of [3H]citalopram from human recombinant SERT expressed in BacMam virus-transduced cells by scintillation proximity assay; type: cell-based; how it was run: as §1
[4] = Blood clearance in rat; type: ADME, organism-based
[5] = Half life in rat; type: ADME, organism-based; conditions: in vivo
[6] = Volume of distribution in rat; type: ADME, organism-based; conditions: in vivo
[7] = Bioavailability in rat; type: ADME, organism-based; conditions: in vivo
Brain = assay: Fraction unbound in rat brain; type: ADME, tissue-based

Sequence of Sodium-dependent serotonin transporter (P31645 whole entry): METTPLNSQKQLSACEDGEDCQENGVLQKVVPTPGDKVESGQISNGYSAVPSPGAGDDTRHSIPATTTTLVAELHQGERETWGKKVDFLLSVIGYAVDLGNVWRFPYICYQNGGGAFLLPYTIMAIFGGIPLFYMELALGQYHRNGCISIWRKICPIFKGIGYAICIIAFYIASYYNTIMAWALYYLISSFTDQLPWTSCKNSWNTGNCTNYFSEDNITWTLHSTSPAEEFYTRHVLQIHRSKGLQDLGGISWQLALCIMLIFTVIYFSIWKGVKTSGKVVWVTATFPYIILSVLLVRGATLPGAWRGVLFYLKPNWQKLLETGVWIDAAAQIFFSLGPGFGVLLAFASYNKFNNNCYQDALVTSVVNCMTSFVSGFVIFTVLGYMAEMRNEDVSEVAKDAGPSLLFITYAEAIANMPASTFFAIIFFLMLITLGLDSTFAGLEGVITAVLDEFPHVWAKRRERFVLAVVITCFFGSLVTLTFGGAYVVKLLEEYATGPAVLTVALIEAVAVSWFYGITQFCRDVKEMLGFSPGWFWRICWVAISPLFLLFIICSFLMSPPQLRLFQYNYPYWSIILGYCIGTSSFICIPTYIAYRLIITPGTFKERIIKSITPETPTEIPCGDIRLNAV
Sequence of Sodium-dependent dopamine transporter (Q01959 whole entry): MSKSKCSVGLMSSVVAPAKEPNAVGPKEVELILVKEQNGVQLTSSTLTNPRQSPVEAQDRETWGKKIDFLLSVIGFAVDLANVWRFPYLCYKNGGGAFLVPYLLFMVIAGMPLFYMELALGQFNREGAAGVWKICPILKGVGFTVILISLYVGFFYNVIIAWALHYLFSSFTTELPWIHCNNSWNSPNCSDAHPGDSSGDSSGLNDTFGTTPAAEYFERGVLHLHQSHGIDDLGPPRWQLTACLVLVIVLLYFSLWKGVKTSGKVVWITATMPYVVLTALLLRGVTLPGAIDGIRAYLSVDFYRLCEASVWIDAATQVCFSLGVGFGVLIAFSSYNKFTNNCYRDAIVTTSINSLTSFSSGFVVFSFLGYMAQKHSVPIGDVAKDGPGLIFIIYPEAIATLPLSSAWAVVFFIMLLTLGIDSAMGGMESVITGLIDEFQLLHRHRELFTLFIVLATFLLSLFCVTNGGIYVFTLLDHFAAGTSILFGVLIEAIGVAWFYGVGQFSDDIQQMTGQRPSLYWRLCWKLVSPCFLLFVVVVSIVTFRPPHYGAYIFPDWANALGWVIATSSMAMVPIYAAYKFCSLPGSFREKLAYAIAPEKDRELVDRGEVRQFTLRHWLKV
Sequence of Sodium-dependent noradrenaline transporter (P23975 whole entry): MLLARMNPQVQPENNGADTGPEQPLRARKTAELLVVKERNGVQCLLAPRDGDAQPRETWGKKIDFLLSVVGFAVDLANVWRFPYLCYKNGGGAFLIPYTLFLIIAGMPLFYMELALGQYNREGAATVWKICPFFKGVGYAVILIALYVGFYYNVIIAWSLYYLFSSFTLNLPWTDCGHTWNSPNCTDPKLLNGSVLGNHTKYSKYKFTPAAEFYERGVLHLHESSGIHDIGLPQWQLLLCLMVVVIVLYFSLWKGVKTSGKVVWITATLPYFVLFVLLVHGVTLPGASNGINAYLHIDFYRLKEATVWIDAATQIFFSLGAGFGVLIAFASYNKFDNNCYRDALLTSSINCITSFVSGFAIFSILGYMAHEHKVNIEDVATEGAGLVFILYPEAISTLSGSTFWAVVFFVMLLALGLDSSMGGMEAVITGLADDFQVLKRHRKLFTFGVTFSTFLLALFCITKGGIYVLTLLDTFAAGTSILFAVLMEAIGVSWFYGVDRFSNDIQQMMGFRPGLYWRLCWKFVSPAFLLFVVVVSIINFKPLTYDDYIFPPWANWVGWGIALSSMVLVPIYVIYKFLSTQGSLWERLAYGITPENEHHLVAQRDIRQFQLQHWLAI

For FC(F)(F)COC[C@H]1[C@@H]2CNC[C@@]21c1ccc(Cl)c(Cl)c1, the Ki [1] was 631 nM, the Ki [2] was 347 nM and the Ki [3] was 56.2 nM. For the same molecule, the clearance [4] was 42 mL/min/kg, the half-life [5] was 84 min and the Vd [6] was 3.2 L/kg. The bioavailability [7] was 41% and the Fu (Brain) was 0.6%.
